High-throughput results from PubChem BioAssay.
This is a sample that favours compounds with a hit; in the whole collection about 2.3% have one here.
OXTR potentiator – human OXTR potentiators, primary screen, fluorescence, CHO-OTR cells, Fluo-8 calcium; Oxytocin receptor (Homo sapiens), P30559; Fluo-8 calcium fluorescence, potentiator mode; 0% = oxytocin EC15, 100% = EC100; activation, % at 3 µM; 0.061% of 320,000 active; AID 2445, 2010;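 active = activation above that plate's cutoff, the mean activation of tested compounds plus 3 SD, cut at about 6.6% in these data, passing the limit was not always enough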;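 also: 100% uses oxytocin at 75 nM as the full agonist control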
Target sequence (P30559 whole entry, looked up): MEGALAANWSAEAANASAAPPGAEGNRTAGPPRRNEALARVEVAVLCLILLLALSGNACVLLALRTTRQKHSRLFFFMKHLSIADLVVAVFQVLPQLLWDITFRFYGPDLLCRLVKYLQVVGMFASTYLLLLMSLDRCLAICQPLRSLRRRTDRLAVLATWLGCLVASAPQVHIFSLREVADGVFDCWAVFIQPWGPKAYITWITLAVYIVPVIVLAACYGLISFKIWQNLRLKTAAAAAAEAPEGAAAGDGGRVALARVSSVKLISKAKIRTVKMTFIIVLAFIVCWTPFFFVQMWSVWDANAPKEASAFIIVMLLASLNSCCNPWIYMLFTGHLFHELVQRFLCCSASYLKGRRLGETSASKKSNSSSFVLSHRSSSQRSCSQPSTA
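assay system = CHO-OTR cells, human receptor | schedule = compound 6 min at room temperature before oxytocin, 100 s read | detection = Fluo-8 intracellular calcium fluorescence, ex 470-495, em 515-575 nm | evaluation = normalized max/min fluorescence ratio, % activation | control set = EC15 oxytocin alone as 0%, 75 nM oxytocin (EC100) as 100%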
TAAR1 ag – human TAAR1 agonists, primary screen, Fluo-8 calcium fluorescence, CHO RD-HGA16 cells. 0.99% of 360,000 active. AID 624467, 2012. vehicle wells 0%, saturating PEA agonist 100%. Trace amine-associated receptor 1 (Homo sapiens), Q96RJ0. activation, % at 3 µM;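 active = activation above the mean activation of all test compounds in the run plus 3 SD, cut at about 38% in these data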
Target sequence (Q96RJ0 whole entry, looked up): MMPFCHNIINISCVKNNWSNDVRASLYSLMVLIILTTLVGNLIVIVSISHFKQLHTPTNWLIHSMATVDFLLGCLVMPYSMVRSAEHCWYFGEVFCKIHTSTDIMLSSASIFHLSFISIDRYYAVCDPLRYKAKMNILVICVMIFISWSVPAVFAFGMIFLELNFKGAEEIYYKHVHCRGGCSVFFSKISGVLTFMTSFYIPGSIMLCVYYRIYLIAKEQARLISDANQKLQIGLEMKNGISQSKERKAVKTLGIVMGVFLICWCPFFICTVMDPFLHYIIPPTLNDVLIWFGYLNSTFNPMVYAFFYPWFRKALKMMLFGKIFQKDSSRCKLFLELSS
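Test system: RD-HGA16 (CHO) cells co-expressing Gα16 and hTAAR1; dosing: one-point dosing at 3 µM (nominal); timing: 17-24 h seeding, 75 min 37 °C dye, 30 min RT; signal: kinetic Fluo-8 calcium fluorescence; read-out basis: % activation relative to PEA EC100 response; controls: DMSO and PEA EC100; replicates: n 1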
OXTR ag – human OXTR agonists, primary screen, fluorescence, CHO-OTR cells, Fluo-8 calcium. Oxytocin receptor (Homo sapiens), P30559. Fluo-8 calcium fluorescence; normalized: DMSO 0%, oxytocin 100%. activation, % at 3 µM. 0.32% of 320,000 active;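 active = activation above the mean of all tested compounds plus 3 SD, cutoff set per screening run, cut at about 20% in these data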;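 also: peak over basal fluorescence ratio from a 100 s FLIPR kinetic read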
V1aR counter – agonists of human V1a receptor, primary screen, counter-screen for OXTR agonist project, fluorescence, CHO-V1R cells; activation, % at 3 µM; Fluo-8 calcium fluorescence, agonist mode; 0% DMSO, 100% 3 nM vasopressin; AID 2797, 2010; 0.25% of 320,000 active;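 active = activation above the mean activation of all tested compounds plus 3 SD, per screening run, cut at about 20% in these data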;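 also: signal is peak over basal fluorescence ratio across a 100 second FLIPR read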
TAAR1 antag – human TAAR1 antagonists, primary screen, Fluo-8 calcium fluorescence, CHO RD-HGA16 cells | Trace amine-associated receptor 1 (Homo sapiens), Q96RJ0 | antagonist | inhibition, % at 3 µM | 1.5% of 360,000 active | AID 624466, 2012;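 active = inhibition above a per-plate cutoff, the mean inhibition of test compounds on that plate plus 3 SD, cut at about 49% in these data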;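 also: 0% = DMSO plus EC80 beta-PEA response and 100% = DMSO alone without agonist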
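System: RD-HGA16 CHO cells with stable hTAAR1 and Gα16 | Probe or stimulus: EC80 β-phenethylamine stimulus | Dosing: 3 µM, single point | Times: Dye loading 75 min at 37 °C, then 30 min room temperature | Measured by: Fluo-8 calcium-sensitive fluorescence | Read-out basis: % inhibition of agonist calcium response | Replicates: n of 1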
Active calls of the source: *; . = no result shown.

SMILES | OXTR potentiator | TAAR1 ag | OXTR ag | V1aR counter | TAAR1 antag
O=C(NCC1CCN(C(=O)C(=O)c2cc3ccccc3o2)CC1)c1ccc2c(c1)OCCCO2 | . | -0.3 | . | . | 15.1
COc1cccc(/C=N/n2c(-c3ccco3)nc3ccccc3c2=O)c1 | -9.1 | 13.6 | -1.6 | -0.5 | 49.2*
COc1ccc(CNC(=O)C(C)N(Cc2ccccc2OC)C(=O)c2snc(C(N)=O)c2N)cc1 (centres undefined) | -9.9 | 15.2 | 4.9 | 1.2 | 51.4*
CCN(CC)c1ccc2cc(C=O)c(=O)oc2c1 | -23.6 | 73.2* | 109.8* | 88.0* | 35.7
Cc1ccc(NC(=O)CSc2nnc3n2CCCCC3)cc1S(=O)(=O)N1CCOCC1 | . | 4.7 | . | . | -5.3
COC(=O)[C@]12C[C@H](CC(=O)N3CCCCC3)C(=O)N(Cc3ccc4c(c3)OCO4)C1=C[C@H](C(C)(C)C)O[C@@H]2C | . | -1.0 | . | . | -24.0
Cc1nnc(NC(=O)c2sc3ccccc3c2Cl)s1 | -10.0 | 9.5 | -0.3 | 0.1 | -0.7
COc1ccc(C(C(=O)NC2CCCC2)N(CC2CCCO2)C(=O)Cc2cccs2)cc1OC (centres undefined) | 0.2 | -1.2 | -0.7 | 1.1 | 7.7
C=CC[C@@H](CC(=O)N(CCO)Cc1ccccc1)C(=O)N[C@H](COC(=O)[C@@H](CC=C)CC(=O)OC(C)(C)C)Cc1c[nH]c2ccccc12 | -8.0 | 12.3 | -1.6 | 1.0 | 60.4*
CCN(CC)C(=O)c1[nH]cnc1C(=O)N[C@@H](Cc1ccccc1)C(=O)OC(C)(C)C | -5.5 | 2.4 | -0.2 | -0.1 | 4.1
Nc1ccc2c(c1)Cc1cc([N+](=O)[O-])ccc1-2 | -13.2 | 24.4 | 22.1* | 31.2* | 31.5
COc1ccc(NC(=O)COc2ccc(N(C)S(=O)(=O)c3ccc(Cl)cc3)cc2)cc1OC | -21.8 | 8.2 | 13.8 | 11.3 | 61.0*
CCOc1ccccc1N1CCN(c2nc3ccccc3nc2C(C#N)C(=O)OC)CC1 (centres undefined) | -7.2 | 4.2 | 2.3 | -0.3 | 6.3
CCOC(=O)c1sc2nc(CSc3ccccc3)nc(N3CCCN(C)CC3)c2c1C | -7.7 | 38.2* | 17.0 | 7.4 | -12.8
COc1ccc(N2CCN(c3ncnc4c3cnn4-c3ccc(C)cc3C)CC2)cc1 | -11.0 | 0.6 | 6.3 | 5.1 | 18.2
O=C(C1CCCN(c2ncnc3c2nc2n3CCCCC2)C1)N1CCN(c2ccc(Cl)cc2)CC1 (centres undefined) | -19.6 | 37.5* | 2.7 | 2.6 | 76.8*
Cc1ccc(N/C(SCc2ccccc2C)=C(/C#N)C(=O)NCc2ccco2)cc1C | -9.6 | -0.3 | 2.2 | 1.6 | 63.5*
Cc1ccc2c(c1)N(CC(=O)Nc1c(C)cccc1C)C(=O)c1cccnc1O2 | -7.4 | 3.0 | 0.2 | 0.6 | -23.4
Cc1cc(C)c(S(=O)(=O)Nc2nnc(C3CCCCC3)s2)c(C)c1 | -9.8 | -2.5 | -1.9 | 0.5 | -5.5
COc1ccc2sc(-c3ccc(SC)cc3)c(-c3ccc(O)cc3)c2c1 | -11.9 | 19.6 | 0.6 | 0.3 | 58.1*
C=CCNC(=S)N1C[C@H]2CON(C)[C@H]2C[C@H]1c1ccccc1Br | . | 2.1 | . | . | -25.3
Cc1cc(C(=O)N/N=C/c2cc(Br)ccc2OC(=O)c2ccccc2)n[nH]1 | -14.6 | 12.6 | -2.1 | 2.0 | 51.2*
COCCN(C(=O)CCC(=O)Nc1ccccn1)C(C(=O)NCCC(C)C)c1ccc(F)cc1 (centres undefined) | -7.7 | -0.2 | 0.0 | -0.1 | -0.2
COc1ccc2[nH]c3c4c(ccc3c2c1)C(=O)C=CC4=O | . | 43.7* | . | . | 76.7*
CCOc1ccc(C(C(=O)NC2CCCC2)N(C(=O)CNC(=O)c2ccco2)c2cccnc2)cc1 (centres undefined) | -0.7 | 6.0 | -0.5 | 0.7 | 7.1
SMILES | OXTR potentiator | TAAR1 ag | OXTR ag | V1aR counter | TAAR1 antag
N#C/C(N=Nc1ccccc1O)=N\Nc1ccccc1O | -15.3 | 2.5 | 18.2 | 16.5 | 66.3*
Cc1ccc(C)c(S(=O)(=O)N2CCN(C(=O)c3cncc(Br)c3)CC2)c1 | 3.2 | 0.6 | 1.6 | 2.1 | 16.2
COc1ccc(OC)c(S(=O)(=O)N2CCC(C(=O)Nc3ccc(C)c(C)c3)CC2)c1 | -21.2 | 30.7 | 2.1 | 5.6 | 61.0*
O=C(NCc1ccccc1)[C@@H]1CCCN1C(=O)[C@H]1CCCN1C(=O)c1ccccc1C(F)(F)F | . | 0.8 | . | . | 7.6
CC(C(=O)NC1CCCC1)n1c(C2CCCC2)nc2ccccc21 (centres undefined) | . | -0.2 | . | . | -2.5
C[C@H](O)[C@@]1(O)CC[C@H]2[C@@H]3CC[C@@H]4C[C@H](O)CC[C@]4(C)[C@H]3CC[C@@]21C | -5.6 | 7.1 | 5.4 | 3.5 | 2.6
Cc1csc(SC(C)C(=O)NC2CCCCC2C)n1 (centres undefined) | 0.3 | -0.6 | -1.6 | -0.8 | -17.6
COc1cccc(-c2ccc(NC(=O)C3CCCN(Cc4ccccn4)C3)cc2)c1 (centres undefined) | . | 4.2 | . | . | 8.1
CCOC(=O)N1CCN(c2ncnc3c2[nH]c2ccc(F)cc23)CC1 | -20.8 | 23.5 | 14.5 | 8.3 | 17.2
Cc1nn(-c2ccc(F)cc2)c2nc(N)c(C#N)c(-c3ccc(O)c(O)c3)c12 | . | 5.7 | . | . | 50.8*
O=c1c2ccccc2nc(COc2ccccc2)n1/N=C/c1cn[nH]c1-c1ccccc1 | -6.0 | 8.7 | -0.7 | 3.5 | 55.1*
O=C(CCN=C1NS(=O)(=O)c2ccccc21)OCC(=O)c1ccc(F)cc1 | -4.8 | 1.6 | 1.8 | 4.1 | 6.5
O=C(Nc1cccc(S(=O)(=O)N2CCCCC2)c1)c1ccc2c(=O)n3c(nc2c1)CCCCC3 | -9.5 | 9.8 | 7.7 | 5.2 | 60.8*
CC(=O)C1=C(C)N(Cc2ccc(Br)cc2)C(=S)NC1c1cccc(Cl)c1 (centres undefined) | . | 1.0 | . | . | 26.9
